Assay results of several laboratories.
Protocols differ between the studies behind these lines.
Target: Mitogen-activated protein kinase 12 (MAPK12, Homo sapiens, UniProt P53778)
Sequence (P53778 1-367, as in one of the studies): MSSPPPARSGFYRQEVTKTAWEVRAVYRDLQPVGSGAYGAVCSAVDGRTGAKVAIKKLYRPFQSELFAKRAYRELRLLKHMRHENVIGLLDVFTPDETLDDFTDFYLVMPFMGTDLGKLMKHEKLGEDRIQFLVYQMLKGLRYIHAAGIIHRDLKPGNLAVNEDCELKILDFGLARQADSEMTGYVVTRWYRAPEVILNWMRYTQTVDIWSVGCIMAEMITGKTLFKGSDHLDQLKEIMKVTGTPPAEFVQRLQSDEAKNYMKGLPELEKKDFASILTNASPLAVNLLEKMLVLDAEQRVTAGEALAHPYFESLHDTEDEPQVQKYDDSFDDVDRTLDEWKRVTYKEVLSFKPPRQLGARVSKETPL

| Compound | effect on | action | method | concentration | endpoint | result |
| --- | --- | --- | --- | --- | --- | --- |
| Oc1ccc(-c2nc(-c3ccncc3)c(-c3ccc(F)cc3)[nH]2)cc1 | cell-free assay | – | – | 0.5 µM | remaining signal | 102% |
| CCN(CC)c1ccc(C2=NNC(=O)CC2C)cc1[N+](=O)[O-] (stereo not shown) | enzyme activity | inhibitor | – | 10 µM | remaining activity | 104% |
| CCS(=O)(=O)c1cc2cc(C[C@@](O)(CC(C)(C)c3ccc(F)cc3C(N)=O)C(F)(F)F)[nH]c2cn1 | cell-free assay | – | competition with immobilised ligand | 1 µM | remaining binding | 100% |
| CC(C)(C)c1nc(-c2cccc(NS(=O)(=O)c3c(F)cccc3F)c2F)c(-c2ccnc(N)n2)s1 | enzyme activity | inhibitor | radiometric | 1 µM | remaining activity | 102% |
| CCC(=O)N[C@H]1CC[C@@H](C(=O)N(C)c2ccc(-c3nc4ccccc4o3)cc2)C1 | cell-free assay | – | competition with immobilised ligand | 1 µM | remaining binding | 67% |
| COc1cc2ncnc(Nc3ccc(Oc4ccccc4)c(C)c3C)c2cc1OC | enzyme activity | inhibitor | – | 1 µM | inhibition | 2% |
| CCCS(=O)(=O)Nc1ccc(F)c(C(=O)c2c[nH]c3ncc(-c4ccc(Cl)cc4)cc23)c1F | enzyme activity | inhibitor | – | 1 µM | inhibition | < 10% |
| Cc1ccc(C(=O)Nc2ccc(CN3CCN(C)CC3)c(C(F)(F)F)c2)cc1C#Cc1cnc2cccnn12 | enzyme activity | inhibitor | – | 23.5 nM | remaining activity | 70% |
| CC(=O)C1=C(C)N(c2cccc(C(F)(F)F)c2)C(=O)N[C@@H]1c1ccc(C#N)nc1 | cell-free assay | – | competition with immobilised ligand | 1 µM | remaining binding | 77.4% |
| O=C(Nc1cnn(-c2csc(C(=O)NC3COC3)c2)c1)Nc1c(F)cccc1Cl | enzyme activity | inhibitor | – | 5 µM | remaining activity | 98.3% |
| Cn1c(=O)n(-c2ccc(C(C)(C)C#N)cc2)c2c3cc(-c4cnc5ccccc5c4)ccc3ncc21 | enzyme activity | inhibitor | – | 10 µM | remaining activity | 101% |
| Cc1ccc(Nc2nccc(N(C)c3ccc4c(C)n(C)nc4c3)n2)cc1S(N)(=O)=O | enzyme activity | inhibitor | – | 10 µM | inhibition | -5% |
| N#CC1(c2ccccn2)CCN(Cc2cc(C(=O)N3CCCC3)c(=O)n3ccccc23)CC1 | cell-free assay | – | competition with immobilised ligand | 1 µM | remaining binding | 100% |
| COc1cc(/C=C/C(=O)CC(=O)/C=C/c2ccc(O)c(OC)c2)ccc1O | enzyme activity | inhibitor | – | 1 µM | activity vs control | 101% |
| Nc1ncnc2occ(-c3ccc(NC(=O)Nc4cc(C(F)(F)F)ccc4F)cc3)c12 | cell-free assay | inhibitor | – | 20 µM | remaining signal | 0.5% |
| N#CCCc1ccc2c(c1)-c1[nH]c3ccc([N+](=O)[O-])cc3c1CC(=O)N2 | cell-free assay | – | – | 0.5 µM | remaining signal | 98.9% |
| O=C(Nc1cccnn1)N1CCC(=Cc2cccc(Oc3ccc(C(F)(F)F)cn3)c2)CC1 | cell-free assay | – | competition with immobilised ligand | 1 µM | remaining binding | 100% |
| Nc1nc(Nc2ccccc2)sc1C(=O)c1c(F)cccc1F | enzyme activity | inhibitor | – | 10 µM | remaining activity | 77% |
| CC(C)(O)[C@H]1CC[C@H](Nc2ccc3ncc(-c4cccc(C(F)(F)F)c4)n3n2)CC1 | enzyme activity | inhibitor | – | 1 µM | remaining activity | 93.8% |
